Test results reported in PMC9029315 (RSC Advances, 2021).
In brackets after ≈: the same amount, converted by molar mass. Like-named read-outs stand apart in the source and are kept apart here.

Legend:
[1] = tested on: KNS42 cells (paediatric GBM); test: KNS42 cell proliferation assay; format: cell-based; conditions: Homo sapiens, KNS-42, 72 h, read-out: KNS42 prolif., IC50
How it was run: (§1)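 Human cells were kept at 37 °C, 5% CO2 with pen/strep in RPMI/10% FBS (KNS42, BT-12, BT-16), EMEM/10% FBS (DAOY) or DMEM/15% FBS (HFF1). Seeding was 2000 cells/well (KNS42 4000), followed by overnight attachment. Compound medium (0.5, 1, 2.5, 5, 7.5, 10) or 0.1% DMSO control was then applied for 72 h. MTT absorbance was read at 570/600 nm, background subtracted, and IC50 calculated.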

M. tb H37Rv strain [2] = test: Anti-TB activity, microplate alamarBlue assay; format: cell-based, Mycobacterium tuberculosis; conditions: H37Rv MIC values converted to μM; for MIC: Mycobacterium tuberculosis, H37RV, read-out: H37Rv, MIC, MABA; for H37Rv, MIC: MABA
How it was run: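 Whole-cell M. tuberculosis H37Rv growth inhibition by microplate alamarBlue assay. MIC is the lowest concentration giving at least 90% reduction of bacterial growth, averaged over three individual measurements. It was then converted to molar units. Front-line anti-TB drugs served as positive controls.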

Vero cells = test: Cytotoxicity against Vero cells; format: cell-based; conditions: SI = IC50(Vero)/MIC(H37Rv)
M. tb H37Rv strain [3] = conditions: cited from earlier work
healthy cells = conditions: read-out: Cytotoxicity to healthy cells, IC50; cited from earlier work
BT12 cells (AT/RT) [4] = test: BT12 cell proliferation assay; format: cell-based; conditions: Homo sapiens, BT-12, 72 h, read-out: BT12 prolif., IC50
How it was run: as §1

BT16 cells (AT/RT) [5] = test: BT16 cell proliferation assay; format: cell-based; conditions: Homo sapiens, BT-16, 72 h, read-out: BT16 prolif., IC50
How it was run: as §1

[6] = tested on: DAOY cells (medulloblastoma); test: DAOY cell proliferation assay; format: cell-based; conditions: Homo sapiens, 72 h, read-out: DAOY prolif., IC50
How it was run: as §1

[7] = tested on: DAOY cells (medulloblastoma); test: DAOY cell viability assay; format: cell-based; conditions: Homo sapiens, 72 h, read-out: DAOY viability, IC50
How it was run: (§2)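 Cultures were grown at 37 °C, 5% CO2 with pen/strep in RPMI/10% FBS (BT-12, BT-16), EMEM/10% FBS (DAOY) or DMEM/15% FBS (HFF1). Cells were plated at 2000 per well and incubated overnight. They were then exposed for 72 h to test compound (0.5–10, six levels) or 0.1% DMSO medium. PrestoBlue fluorescence was read at 560/590 nm, background removed, and IC50 derived.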

[8] = tested on: carbonic anhydrase 9 (CA9) gene; test: Transcriptional analysis of KNS42 cells, CA9 expression; format: cell-based, human; conditions: 10 μM, 72 hours, versus untreated, p < 0.01
How it was run: (§3)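 KNS42 cells in RPMI/10% FBS with pen/strep, 37 °C, 5% CO2, were treated with test compound at 10 for 72 h. Cells were PBS-washed, scraped and pelleted. RNA was TRIzol-extracted, resuspended in DEPC water and quantified by Qubit broad-range assay. Samples underwent DNBSEQ eukaryotic stranded transcriptome resequencing to determine differential expression.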

[9] = tested on: spleen tyrosine kinase (SYK) gene; test: Transcriptional analysis of KNS42 cells, SYK expression; format: cell-based, human; conditions: 10 μM, 72 hours, versus untreated, p < 0.05
How it was run: as §3

BT12 cells (AT/RT) [10] = test: BT12 cell viability assay; format: cell-based; conditions: Homo sapiens, BT-12, 72 h, read-out: BT12 viability, IC50
How it was run: as §2

KNS42 cells = test: Transcriptional analysis of KNS42 cells, differential gene expression; format: cell-based, human; conditions: 10 μM, 72 hours, fold change ≥ 8, P < 0.05
How it was run: as §3

[11] = tested on: HFF1 non-neoplastic human fibroblasts; test: HFF1 cell viability assay; format: cell-based; conditions: HFF-1, 72 h, read-out: HFF1 viability, IC50
How it was run: as §2

[12] = tested on: HFF1 non-neoplastic human fibroblasts; test: HFF1 cell proliferation assay; format: cell-based; conditions: HFF-1, 72 h, read-out: HFF1 prolif., IC50
How it was run: as §1

BT16 cells (AT/RT) [13] = test: BT16 cell viability assay; format: cell-based; conditions: Homo sapiens, BT-16, 72 h, read-out: BT16 viability, IC50
How it was run: as §2

[14] = biological target: cannabinoid receptor 2 (CB2); conditions: read-out: CB2 agonistic activity, EC50; cited from earlier work
human THP-1 cells = conditions: cited from earlier work

Cc1ccc2[nH]c(C(=O)NC(C)C34CC5CC(CC(C5)C3)C4)cc2c1 (centres unmarked) [Compound 8d, N-(1-(Adamantan-1-yl)ethyl)-5-methyl-1H-indole-2-carboxamide]
IC50 [1]: > 10 µM
MIC (M. tb H37Rv strain [2]): 2.97 µM (≈ 0.999 µg/mL)

CC(NC(=O)c1cc2c(Cl)cc(Cl)cc2[nH]1)C12CC3CC(CC(C3)C1)C2 (centres unmarked) [Compound 8g, N-(1-(Adamantan-1-yl)ethyl)-4,6-dichloro-1H-indole-2-carboxamide]
SI (selectivity index) (Vero cells): 128
IC50 [1]: > 10 µM
MIC (M. tb H37Rv strain [2]): 0.32 µM (≈ 0.125 µg/mL)

COc1cccc2[nH]c(C(=O)NC(C)C34CC5CC(CC(C5)C3)C4)cc12 (centres unmarked) [Compound 8b, N-(1-(Adamantan-1-yl)ethyl)-4-methoxy-1H-indole-2-carboxamide]
IC50 [1]: > 10 µM

Cc1cc(C)c2cc(C(=O)NC34CC5CC(CC(C5)C3)C4)[nH]c2c1 [Compound 2, N-(1-adamantyl)-4,6-dimethylindole-2-carboxamide]
MIC (M. tb H37Rv strain [3]): 0.012 µM (≈ 0.00387 µg/mL)
IC50 (healthy cells): > 200 µM

NNC(=O)c1ccncc1 [INH, isoniazid]
H37Rv, MIC (M. tb H37Rv strain [3]): 0.04 (ref. [6]) μg mL^−1

COc1ccc2[nH]c(C(=O)NC(C)C34CC5CC(CC(C5)C3)C4)cc2c1 (centres unmarked) [Compound 8c, N-(1-(Adamantan-1-yl)ethyl)-5-methoxy-1H-indole-2-carboxamide]
IC50 [1]: > 10 µM
H37Rv, MIC (M. tb H37Rv strain [2]): 5.67 µM
MIC (M. tb H37Rv strain [2]): < 6 µM

O=C(NC(=O)c1cc2c(F)cc(F)cc2[nH]1)c1cccc(F)c1 [Compound 11a, 4,6-Difluoro-N-(3-fluorobenzoyl)-1H-indole-2-carboxamide]
IC50 [1]: > 10 µM
H37Rv, MIC (M. tb H37Rv strain [2]): >101 µM
MIC (M. tb H37Rv strain [2]): > 96 µM

CC(NC(=O)c1cc2cc(Cl)ccc2[nH]1)C12CC3CC(CC(C3)C1)C2 (centres unmarked) [Compound 8e, N-(1-(Adamantan-1-yl)ethyl)-5-chloro-1H-indole-2-carboxamide]
IC50 [1]: > 10 µM

CC(NC(=O)c1cc2ccc(Br)cc2[nH]1)C12CC3CC(CC(C3)C1)C2 (centres unmarked) [Compound 8f, N-(1-(Adamantan-1-yl)ethyl)-6-bromo-1H-indole-2-carboxamide]
SI (selectivity index) (Vero cells): 64
IC50 [1]: > 10 µM
MIC (M. tb H37Rv strain [2]): 0.62 µM (≈ 0.249 µg/mL)

O=C(c1cc2c(F)cc(F)cc2[nH]1)N1CCN(C(=O)C23CC4CC(CC(C4)C2)C3)CC1 [Compound 15, (Adamantan-1-yl)(4-(4,6-difluoro-1H-indole-2-carbonyl)piperazin-1-yl)methanone]
IC50 (BT12 cells (AT/RT) [4]): > 10 µM
IC50 (BT16 cells (AT/RT) [5]): > 10 µM
IC50 [6]: > 10 µM
IC50 [7]: > 10 µM
IC50 [1]: 6.62 µM
Downregulation of CA9 expression [8]: 15 fold
Downregulation of SYK expression [9]: 9 fold
IC50 (BT12 cells (AT/RT) [10]): 3.16 µM
Number of genes with downregulated expression (KNS42 cells): 9 genes
IC50 [11]: 19.4 µM
H37Rv, MIC (M. tb H37Rv strain [2]): >75 µM
IC50 [12]: 17.4 µM
IC50 (BT16 cells (AT/RT) [13]): 5.89 µM

O=C(NC(=O)c1cc2c(F)cc(F)cc2[nH]1)c1cccc(Cl)c1 [Compound 11b, N-(3-Chlorobenzoyl)-4,6-difluoro-1H-indole-2-carboxamide]
IC50 [1]: > 10 µM
H37Rv, MIC (M. tb H37Rv strain [2]): >96 µM

CC(NC(=O)c1cc2c(F)cc(F)cc2[nH]1)C12CC3CC(CC(C3)C1)C2 (centres unmarked) [Compound 8h, N-(1-(Adamantan-1-yl)ethyl)-4,6-difluoro-1H-indole-2-carboxamide]
IC50 [1]: > 10 µM

O=C(NC12CC3CC(CC(C3)C1)C2)c1cc2ccccc2[nH]1 [Compound 3, N-(1-adamantyl)-indole-2-carboxamide]
IC50 [1]: > 10 µM
EC50 [14]: 0.98 µM
Cytotoxicity against human THP-1 cells (human THP-1 cells): non-cytotoxic up to 50

O=C(NNc1ccccc1)c1cc2c(F)cc(F)cc2[nH]1 [Compound 9b, 4,6-Difluoro-N′-phenyl-1H-indole-2-carbohydrazide]
IC50 [1]: > 10 µM
H37Rv, MIC (M. tb H37Rv strain [2]): >111 µM
MIC (M. tb H37Rv strain [2]): > 96 µM

O=C(NC12CC3CC(CC(C3)C1)C2)c1ccc(NC(=O)c2cc3c(F)cc(F)cc3[nH]2)cc1 [Compound 20, N-(4-((Adamantan-1-yl)carbamoyl)phenyl)-4,6-difluoro-1H-indole-2-carboxamide]
IC50 [1]: > 10 µM
H37Rv, MIC (M. tb H37Rv strain [2]): >71 µM
MIC (M. tb H37Rv strain [2]): > 71 µM

CC(NC(=O)c1cc2ccccc2[nH]1)C12CC3CC(CC(C3)C1)C2 (centres unmarked) [Compound 8a, N-(1-(Adamantan-1-yl)ethyl)-1H-indole-2-carboxamide]
H37Rv, MIC (M. tb H37Rv strain [3]): > 15.5 µM
IC50 [1]: > 10 µM
MIC (M. tb H37Rv strain [2]): 6.2 µM (≈ 2 µg/mL)

CC[C@@H](CO)NCCN[C@@H](CC)CO [EMB, ethambutol]
H37Rv, MIC (M. tb H37Rv strain [3]): 1 (ref. [6]) μg mL^−1

O=C(c1cc2c(F)cc(F)cc2[nH]1)N1CCNCC1 [Compound 14, (4,6-Difluoro-1H-indol-2-yl)(piperazin-1-yl)methanone]
IC50 [1]: > 10 µM
H37Rv, MIC (M. tb H37Rv strain [2]): >121 µM
MIC (M. tb H37Rv strain [2]): > 121 µM

O=C(NCc1ccccc1)c1cc2c(F)cc(F)cc2[nH]1 [Compound 9a, N-Benzyl-4,6-difluoro-1H-indole-2-carboxamide]
IC50 (BT12 cells (AT/RT) [4]): 7.44 µM
IC50 (BT16 cells (AT/RT) [5]): 6.06 µM
IC50 [6]: > 10 µM
IC50 [7]: > 10 µM
IC50 [1]: 9.85 µM
IC50 (BT12 cells (AT/RT) [10]): 0.89 µM
IC50 [11]: 119 µM
H37Rv, MIC (M. tb H37Rv strain [2]): >112 µM
MIC (M. tb H37Rv strain [2]): > 112 µM
IC50 [12]: 65 µM
IC50 (BT16 cells (AT/RT) [13]): 1.81 µM
